Experimental data from ChEMBL document CHEMBL4017509, “A Dual Modulator of Farnesoid X Receptor and Soluble Epoxide Hydrolase To Counter Nonalcoholic Steatohepatitis” (J Med Chem, 2017).
Active and inactive are the calls of the source. No cut-off for these calls is given here.

Key:
Liver = test: Drug metabolism in Sprague-Dawley rat liver microsomes assessed as N-(2-chloro-4-(methylsulfonamido)benzyl)-4-(1-hydroxy-2-methylpropan-2-yl)benzamide formation at 10 uM preincubated with NADPH regenerating system for 5 mins followed by addition of liver microsomes by LC-MS/MS method; format: ADME, microsome
[1] = target: Retinoic acid receptor RXR-gamma (Homo sapiens) (UniProt P48443); test: Transactivation of human GAL4-fused RXRgamma ligand binding domain expressed in […] cells at 10 uM after 12 to 14 hrs by dual-glo luciferase reporter gene assay; format: cell-based
In short: (§1)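 HEK293T cells in DMEM/10% FCS, Opti-MEM before Lipofectamine LTX transfection with pFR-Luc reporter, pRL-SV40 and pFA-CMV GAL4–LBD plasmid. 5 h later compound in 0.1% DMSO, Opti-MEM, overnight (12−14 h). Dual luciferase; firefly/renilla ×1000 = RLU, fold over DMSO control; triplicates, ≥3 independent repeats.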

[2] = target: Nuclear receptor subfamily 1 group I member 3 (Homo sapiens, UniProt Q14994); test: Transactivation of human GAL4-fused CAR ligand binding domain expressed in […] cells at 10 uM after 12 to 14 hrs by dual-Glo luciferase reporter gene assay; format: cell-based; in short: as §1
[3] = target: Oxysterols receptor LXR-alpha (Homo sapiens) (UniProt Q13133); test: Transactivation of human GAL4-fused LXRalpha ligand binding domain expressed in […] cells at 10 uM after 12 to 14 hrs by dual-glo luciferase reporter gene assay; format: cell-based; in short: as §1
[4] = target: Retinoic acid receptor RXR-alpha (Homo sapiens) (UniProt P19793); test: Transactivation of human GAL4-fused RXRalpha ligand binding domain expressed in […] cells at 10 uM after 12 to 14 hrs by dual-glo luciferase reporter gene assay; format: cell-based; in short: as §1
MDM = test: Effect on IL-10 levels in LPS-stimulated primary human MDM at 0.01 uM after 16 hrs by cytometric bead array method; format: functional, cell-based
In short: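 Blood monocytes isolated by dextran sedimentation and Nycoprep gradient, adherence-selected 1 h, differentiated with GM-CSF 10 ng/mL for 7 days plus IFNγ 10 ng/mL for last 48 h. Stimulated with LPS 100 ng/mL plus compound for 16 h; supernatant IL-10 and IL-12p70 measured by cytometric bead array flow cytometry.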

[5] = target: Peroxisome proliferator-activated receptor alpha (Homo sapiens) (UniProt Q07869); test: Transactivation of human GAL4-fused PPARalpha ligand binding domain expressed in […] cells at 10 uM after 12 to 14 hrs by dual-glo luciferase reporter gene assay; format: cell-based; in short: as §1
[6] = target: T1, Peroxisome proliferator-activated receptor gamma (Homo sapiens) (UniProt P37231); test: Transactivation of human GAL4-fused PPARgamma ligand binding domain expressed in HEL293T cells at 10 uM after 12 to 14 hrs by dual-glo luciferase reporter gene assay relative to pioglitazone; format: cell-based
T1 sequence (whole entry): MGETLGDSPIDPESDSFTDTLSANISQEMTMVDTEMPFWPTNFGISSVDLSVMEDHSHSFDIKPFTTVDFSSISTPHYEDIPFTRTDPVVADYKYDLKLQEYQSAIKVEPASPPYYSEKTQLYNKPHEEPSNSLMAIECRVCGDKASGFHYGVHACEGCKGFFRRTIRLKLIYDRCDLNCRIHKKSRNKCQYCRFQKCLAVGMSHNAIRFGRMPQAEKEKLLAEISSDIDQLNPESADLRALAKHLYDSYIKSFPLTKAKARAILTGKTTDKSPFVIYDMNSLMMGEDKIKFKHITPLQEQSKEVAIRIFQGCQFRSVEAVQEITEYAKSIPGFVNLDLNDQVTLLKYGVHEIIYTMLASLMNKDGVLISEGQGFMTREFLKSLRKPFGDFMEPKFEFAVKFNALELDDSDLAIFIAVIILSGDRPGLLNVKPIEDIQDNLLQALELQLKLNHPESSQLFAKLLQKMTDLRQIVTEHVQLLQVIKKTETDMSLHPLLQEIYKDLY

[7] = target: Retinoic acid receptor RXR-beta (Homo sapiens) (UniProt P28702); test: Transactivation of human GAL4-fused RXRbeta ligand binding domain expressed in […] cells at 10 uM after 12 to 14 hrs by dual-glo luciferase reporter gene assay; format: cell-based; in short: as §1
[8] = target: T2, Bifunctional epoxide hydrolase 2 (Homo sapiens) (UniProt P34913); test: Inhibition of sEH in human HuT-78 cells assessed as reduction in Pam3CSK4-stimulated TNFalpha release preincubated for 24 hrs followed by Pam3CSK4 addition measured after 18 hrs by ELISA; format: cell-based
T2 sequence (whole entry): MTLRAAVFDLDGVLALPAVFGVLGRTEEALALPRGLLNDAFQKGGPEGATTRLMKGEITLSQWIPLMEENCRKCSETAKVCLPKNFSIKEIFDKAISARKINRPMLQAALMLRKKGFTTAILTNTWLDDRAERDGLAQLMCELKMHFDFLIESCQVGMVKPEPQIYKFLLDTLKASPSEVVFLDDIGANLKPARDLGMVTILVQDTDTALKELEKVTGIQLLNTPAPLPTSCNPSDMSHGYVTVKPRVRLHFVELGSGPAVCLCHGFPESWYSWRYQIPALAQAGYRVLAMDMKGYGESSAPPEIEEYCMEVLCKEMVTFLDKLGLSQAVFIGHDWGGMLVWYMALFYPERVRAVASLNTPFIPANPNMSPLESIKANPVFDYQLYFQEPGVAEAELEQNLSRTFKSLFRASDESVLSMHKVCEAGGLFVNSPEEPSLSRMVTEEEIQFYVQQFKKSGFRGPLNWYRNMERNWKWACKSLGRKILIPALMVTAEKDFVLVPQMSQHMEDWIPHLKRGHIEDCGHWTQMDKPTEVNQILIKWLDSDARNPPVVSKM
In short: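 HuT-78 cells in RPMI 1640 with 10% heat-inactivated FCS, 2.0 × 10^6 cells/well, exposed to compound (0.1% DMSO) for 24 h; medium then replaced with fresh compound plus Pam3CSK4 20 ng/mL for 18 h; supernatant TNFα measured by ELISA (absorbance 450 nm); each concentration repeated independently at least three times.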

[9] = target: G-protein coupled bile acid receptor 1 (Homo sapiens) (UniProt Q8TDU6); test: Antagonist activity at TGR5 (unknown origin) at 10 uM
Sequence of G-protein coupled bile acid receptor 1 (Homo sapiens) (Q8TDU6 whole entry): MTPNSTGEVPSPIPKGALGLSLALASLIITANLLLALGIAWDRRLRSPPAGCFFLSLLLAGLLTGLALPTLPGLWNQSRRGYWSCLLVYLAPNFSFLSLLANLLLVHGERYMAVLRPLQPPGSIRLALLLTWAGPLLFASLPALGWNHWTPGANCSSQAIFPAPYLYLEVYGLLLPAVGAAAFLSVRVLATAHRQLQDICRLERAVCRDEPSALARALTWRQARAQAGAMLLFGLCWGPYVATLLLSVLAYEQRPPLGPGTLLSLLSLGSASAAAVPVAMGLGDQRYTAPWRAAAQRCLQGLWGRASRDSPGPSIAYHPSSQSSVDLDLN

Sequence of Peroxisome proliferator-activated receptor alpha (Homo sapiens) (Q07869 whole entry, the tested form may be a part): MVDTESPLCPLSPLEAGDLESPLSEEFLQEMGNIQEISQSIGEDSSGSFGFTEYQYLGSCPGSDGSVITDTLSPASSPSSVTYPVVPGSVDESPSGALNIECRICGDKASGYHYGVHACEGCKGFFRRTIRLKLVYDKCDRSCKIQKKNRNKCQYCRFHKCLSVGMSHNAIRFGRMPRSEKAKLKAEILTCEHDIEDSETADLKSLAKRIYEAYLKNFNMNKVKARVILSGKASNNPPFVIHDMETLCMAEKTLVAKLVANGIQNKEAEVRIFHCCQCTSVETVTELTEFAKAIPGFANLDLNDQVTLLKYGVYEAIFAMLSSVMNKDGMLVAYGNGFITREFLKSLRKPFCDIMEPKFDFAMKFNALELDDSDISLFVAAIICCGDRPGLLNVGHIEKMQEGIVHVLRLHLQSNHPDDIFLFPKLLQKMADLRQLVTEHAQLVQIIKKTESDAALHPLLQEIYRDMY
Sequence of Retinoic acid receptor RXR-gamma (Homo sapiens) (P48443 whole entry, the tested form may be a part): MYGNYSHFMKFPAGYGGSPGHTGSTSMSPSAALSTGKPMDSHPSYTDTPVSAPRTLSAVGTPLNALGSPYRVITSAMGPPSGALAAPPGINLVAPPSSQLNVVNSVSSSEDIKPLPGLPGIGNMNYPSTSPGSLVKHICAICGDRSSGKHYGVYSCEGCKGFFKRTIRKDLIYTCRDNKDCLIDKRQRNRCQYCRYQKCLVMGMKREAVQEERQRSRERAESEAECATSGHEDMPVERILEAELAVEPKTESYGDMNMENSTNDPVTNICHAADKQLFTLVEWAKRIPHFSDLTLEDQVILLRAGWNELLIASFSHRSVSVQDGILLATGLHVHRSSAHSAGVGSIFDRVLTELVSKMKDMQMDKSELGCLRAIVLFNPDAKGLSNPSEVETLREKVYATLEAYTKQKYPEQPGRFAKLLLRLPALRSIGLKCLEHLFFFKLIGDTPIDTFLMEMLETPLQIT
Sequence of Retinoic acid receptor RXR-beta (Homo sapiens) (P28702 whole entry, the tested form may be a part): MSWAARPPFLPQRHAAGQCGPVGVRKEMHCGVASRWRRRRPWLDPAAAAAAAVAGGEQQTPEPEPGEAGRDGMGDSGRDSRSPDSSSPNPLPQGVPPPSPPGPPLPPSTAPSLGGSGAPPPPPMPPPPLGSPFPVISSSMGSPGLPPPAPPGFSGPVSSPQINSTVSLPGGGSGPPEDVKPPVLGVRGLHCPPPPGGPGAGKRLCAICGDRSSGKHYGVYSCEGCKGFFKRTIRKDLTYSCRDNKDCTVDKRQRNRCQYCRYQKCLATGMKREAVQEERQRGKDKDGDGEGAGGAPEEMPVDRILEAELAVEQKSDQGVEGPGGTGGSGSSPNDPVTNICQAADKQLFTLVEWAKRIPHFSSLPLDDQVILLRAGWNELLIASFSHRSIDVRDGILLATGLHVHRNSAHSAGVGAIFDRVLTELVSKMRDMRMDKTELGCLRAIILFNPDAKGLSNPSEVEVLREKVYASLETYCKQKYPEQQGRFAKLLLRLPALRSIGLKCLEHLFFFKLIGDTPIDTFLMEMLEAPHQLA
Sequence of Retinoic acid receptor RXR-alpha (Homo sapiens) (P19793 whole entry, the tested form may be a part): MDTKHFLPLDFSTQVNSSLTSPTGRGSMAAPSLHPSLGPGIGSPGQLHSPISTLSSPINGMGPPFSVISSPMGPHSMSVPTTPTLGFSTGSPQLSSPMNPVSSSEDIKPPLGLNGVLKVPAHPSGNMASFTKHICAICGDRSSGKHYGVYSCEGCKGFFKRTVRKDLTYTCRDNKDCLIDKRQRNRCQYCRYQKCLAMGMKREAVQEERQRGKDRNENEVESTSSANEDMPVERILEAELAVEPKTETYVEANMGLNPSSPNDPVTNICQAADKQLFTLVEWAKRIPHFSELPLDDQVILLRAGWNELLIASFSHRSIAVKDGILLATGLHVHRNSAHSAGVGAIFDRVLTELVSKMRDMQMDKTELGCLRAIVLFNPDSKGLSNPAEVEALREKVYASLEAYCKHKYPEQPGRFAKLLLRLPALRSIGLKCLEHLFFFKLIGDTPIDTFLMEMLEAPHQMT
Sequence of Nuclear receptor subfamily 1 group I member 3 (Q14994 whole entry, the tested form may be a part): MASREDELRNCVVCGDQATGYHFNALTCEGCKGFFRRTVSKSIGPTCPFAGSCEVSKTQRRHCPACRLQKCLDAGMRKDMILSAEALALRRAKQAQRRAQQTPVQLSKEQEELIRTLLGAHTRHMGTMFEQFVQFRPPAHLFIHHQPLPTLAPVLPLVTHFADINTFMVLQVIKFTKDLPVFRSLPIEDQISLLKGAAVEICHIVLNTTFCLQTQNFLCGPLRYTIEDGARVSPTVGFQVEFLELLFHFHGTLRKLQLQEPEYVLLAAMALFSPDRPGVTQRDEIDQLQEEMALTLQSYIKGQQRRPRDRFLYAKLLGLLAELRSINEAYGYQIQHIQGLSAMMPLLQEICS
Sequence of Oxysterols receptor LXR-alpha (Homo sapiens) (Q13133 whole entry, the tested form may be a part): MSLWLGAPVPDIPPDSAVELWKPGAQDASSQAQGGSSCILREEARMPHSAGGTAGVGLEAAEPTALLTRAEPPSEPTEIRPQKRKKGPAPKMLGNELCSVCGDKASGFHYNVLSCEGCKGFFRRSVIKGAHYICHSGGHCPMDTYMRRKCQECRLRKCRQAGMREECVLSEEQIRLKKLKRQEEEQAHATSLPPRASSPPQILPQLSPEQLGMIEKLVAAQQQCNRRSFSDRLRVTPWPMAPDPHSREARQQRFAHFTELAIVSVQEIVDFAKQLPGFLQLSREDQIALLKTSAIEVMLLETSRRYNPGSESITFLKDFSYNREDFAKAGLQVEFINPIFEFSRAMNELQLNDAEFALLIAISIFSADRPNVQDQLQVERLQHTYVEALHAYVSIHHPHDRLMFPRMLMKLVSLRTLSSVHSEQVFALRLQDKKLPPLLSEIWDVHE

CC(C)(C)c1ccc(C(=O)NCc2ccc(NS(C)(=O)=O)cc2Cl)cc1
Drug metabolism (Liver): Metabolite_Detected | Activity [1]: inactive | Activity [2]: Not Active | Activity [3]: inactive | Activity [4]: inactive | Activity (MDM): inactive | Activity [5]: inactive | Emax [6]: 30% | Activity [7]: inactive | inhibition [8]: Active | inhibition [9]: inactive
